Laboratory results published in ChEMBL document CHEMBL1641445, “Synthesis, antiprotozoal, antimicrobial, β-hematin inhibition, cytotoxicity and methemoglobin (MetHb) formation activities of bis(8-aminoquinolines)” (Bioorg Med Chem, 2011).
Active and inactive are the calls of the source. No cut-off for these calls is given here.

Columns and labels:
Staphylococcus aureus [1] = experiment: Antibacterial activity against methicillin-resistant Staphylococcus aureus ATCC 43300 by CLSI method; type: functional, organism-based
Outline: (§1)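 Broth dilution method (NCCLS M7-A5). […] MIC is the lowest concentration allowing no detectable growth. MBC is the lowest concentration killing the organism. Highest test concentration was 20 µg/mL.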

Cryptococcus neoformans [2] = experiment: Antifungal activity against Cryptococcus neoformans ATCC 90113; type: functional, organism-based
[3] = Inhibition of beta-hematin formation; type: functional
Vero = experiment: Cytotoxicity against african green monkey Vero cells up to 10 ug/ml by neutral red assay; type: cell-based; details: chlorocebus sabaeus
Outline: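 Vero (monkey kidney) cells were exposed up to a highest concentration of 10 µg/mL. Viability was read by neutral red uptake.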

Cryptococcus neoformans [4] = experiment: Antifungal activity against Cryptococcus neoformans ATCC 90113 at 20 ug/ml; type: functional, organism-based
Plasmodium falciparum [5] = experiment: Antimalarial activity against chloroquine-sensitive Plasmodium falciparum D6 by LDH assay; type: functional, organism-based; details: Plasmodium falciparum, D6; read-out: IC50
Outline: (§2)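 Antiplasmodial activity was measured in vitro against P. falciparum blood-stage cultures. Read-out was parasite lactate dehydrogenase (LDH) activity, with IC50 values expressed in µg/mL. The same protocol was used for the D6 and W2 strains.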

Candida albicans [6] = experiment: Antifungal activity against Candida albicans ATCC 90028 at 20 ug/ml; type: functional, organism-based
[7] = tested on: Mycobacterium intracellulare; experiment: Antibacterial activity against Mycobacterium intracellular ATCC 23068 by CLSI method; type: functional, organism-based
Leishmania donovani = experiment: Antileishmanial activity against promastigotes of Leishmania donovani by alamar blue assay; type: functional, organism-based; details: Leishmania donovani; for IC50: read-out: IC50
Plasmodium falciparum [8] = experiment: Antimalarial activity against chloroquine-resistant Plasmodium falciparum W2 by LDH assay; type: functional, organism-based; details: Plasmodium falciparum, W2; read-out: IC50; outline: as §2
Aspergillus fumigatus = experiment: Antifungal activity against Aspergillus fumigatus ATCC 90906 at 20 ug/ml; type: functional, organism-based
Pichia kudriavzevii = experiment: Antifungal activity against Candida krusei at 20 ug/ml; type: functional, organism-based
[9] = Hematotoxicity against RBC assessed as formation of methemoglobin at 20 ug/ml relative to control; type: cell-based; details: erythrocyte
Outline: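 Metabolism-linked methemoglobin toxicity in vitro. Percent MetHb formation was determined at 20 µg/mL of compound relative to vehicle control.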

Candida albicans [10] = experiment: Antifungal activity against Candida albicans ATCC 90028; type: functional, organism-based
Nakaseomyces glabratus = experiment: Antifungal activity against Candida glabrata at 20 ug/ml; type: functional, organism-based
Staphylococcus aureus [11] = experiment: Antibacterial activity against methicillin-resistant Staphylococcus aureus ATCC 43300 at 20 ug/ml by CLSI method; type: functional, organism-based; outline: as §1
Plasmodium berghei [12] = experiment: Antimalarial activity against Plasmodium berghei infected in mouse assessed as negative parasitemia level at 10 mg/kg, po qd for 4 days measured up to 7 days; type: functional, organism-based; set-up: dose 10 mg/kg
Outline: (§3)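 Mice infected with P. berghei (sensitive strain), 6 per group, dosed orally at 10–100 mg/kg/day × 4. Suppression meant negative parasitemia in all treated animals up to D+7. Survivors were counted at D+60.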

Plasmodium berghei [13] = experiment: Antimalarial activity against Plasmodium berghei infected in mouse assessed as complete elimination of malaria parasites from animals at 25 mg/kg, po qd for 4 days measured up to 60 days; type: functional, organism-based; set-up: dose 25 mg/kg
Outline: (§4)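 Rodent P. berghei (sensitive strain) blood-schizontocidal model, 6 mice per group. Compounds were given orally once daily for 4 days at 10, 25, 50 or 100 mg/kg/day. Cure meant complete parasite elimination with survival to day D+60.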

Plasmodium berghei [14] = experiment: Antimalarial activity against Plasmodium berghei infected in mouse assessed as complete elimination of malaria parasites from animals at 50 mg/kg, po qd for 4 days measured up to 60 days; type: functional, organism-based; set-up: dose 50 mg/kg; outline: as §4
Plasmodium berghei [15] = experiment: Antimalarial activity against Plasmodium berghei infected in mouse assessed as complete elimination of malaria parasites from animals at 100 mg/kg, po qd for 4 days measured up to 60 days; type: functional, organism-based; set-up: dose 100 mg/kg; outline: as §4
Plasmodium berghei [16] = experiment: Antimalarial activity against Plasmodium berghei infected in mouse assessed as negative parasitemia level at 100 mg/kg, po qd for 4 days measured up to 7 days; type: functional, organism-based; set-up: dose 100 mg/kg; outline: as §3
[17] = tested on: Mycobacterium intracellulare; experiment: Antibacterial activity against Mycobacterium intracellular ATCC 23068 at 20 ug/ml by CLSI method; type: functional, organism-based
Staphylococcus aureus [18] = experiment: Antibacterial activity against Staphylococcus aureus by CLSI method; type: functional, organism-based

Row | Compound | IC50 (Staphylococcus aureus [1]) [µg/mL] | MBC (Staphylococcus aureus [1]) [µg/mL] | MIC (Staphylococcus aureus [1]) [µg/mL] | IC50 (Cryptococcus neoformans [2]) [µg/mL] | IC50 [3] [µM] | Activity (Vero) | IC50 (Plasmodium falciparum [5]) [µg/mL] | MFC (Candida albicans [6]) | IC50 [7] [µg/mL] | IC90 (Leishmania donovani) [µg/mL] | IC50 (Leishmania donovani) [µg/mL] | IC50 (Plasmodium falciparum [8]) [µg/mL] | Activity (Aspergillus fumigatus) | Activity (Pichia kudriavzevii) | Methemoglobin formation [9] [%] | IC50 (Candida albicans [10]) [µg/mL] | Activity (Nakaseomyces glabratus) | MFC (Cryptococcus neoformans [2]) [µg/mL] | MIC (Cryptococcus neoformans [2]) [µg/mL] | MIC (Candida albicans [6]) | also measured
1 | COc1cc(NC(C)CCCNC(=S)NCCCC(C)Nc2cc(OC)cc3cccnc23)c2ncccc2c1.Cl.Cl (configuration not stated) | 3 | 10 | 5 | 15 | > 1000 | Non-toxic | 2.3 | inactive | 4.5 | 20 | 4 | 2.4 | inactive | inactive | 3.7 | 10 | inactive | – | – | – | MFC (Cryptococcus neoformans [4]): inactive; MIC (Cryptococcus neoformans [4]): inactive
2 | COc1cc(NC(C)CCCNCCNCCNCCCC(C)Nc2cc(OC)cc3cccnc23)c2ncccc2c1.Cl.Cl (configuration not stated) | – | – | – | 15 | 180 | Non-toxic | 2.6 | inactive | 10 | 27 | – | 1.5 | inactive | inactive | 8.4 | – | inactive | 20 | 20 | inactive | IC50 (Staphylococcus aureus [11]): Not Active; MBC (Staphylococcus aureus [11]): inactive; MIC (Staphylococcus aureus [11]): inactive; Activity (Plasmodium berghei [12]): Active; IC50 (Candida albicans [6]): Not Active; Activity (Plasmodium berghei [13]): Active; MBC [7]: 20 µg/mL; MIC [7]: 20 µg/mL; Activity (Plasmodium berghei [14]): Active; Activity (Plasmodium berghei [15]): Active
3 | COc1cc(NC(C)CCCNCOC(=O)NCCCC(C)Nc2cc(OC)cc3cccnc23)c2ncccc2c1.Cl.Cl (configuration not stated) | – | – | – | 4.5 | 101 | Non-toxic | 2.6 | inactive | – | 38 | 20 | – | inactive | inactive | 5.3 | – | inactive | 5 | 5 | inactive | Activity (Plasmodium berghei [16]): Active; IC50 (Candida albicans [6]): Not Active
4 | COc1cc(NC(C)CCCNC(=O)N[C@H](CCCN)C(=O)NCCCC(C)Nc2cc(OC)cc3ccc(C(C)(C)C)nc23)c2nc(C(C)(C)C)ccc2c1.Cl (some centres not stated) | 1.78 | 5 | 5 | 9.97 | 10.8 | Non-toxic | – | inactive | 10 | 34 | 20 | 0.3 | inactive | inactive | 2.3 | > 20 | inactive | 20 | – | inactive | MBC [17]: inactive; Activity (Plasmodium berghei [12]): Active; Activity (Plasmodium berghei [13]): Active; MIC [7]: 20 µg/mL; Activity (Plasmodium berghei [14]): Active; IC50 (Staphylococcus aureus [18]): 2.73 µg/mL; MBC (Staphylococcus aureus [18]): 5 µg/mL; MIC (Staphylococcus aureus [18]): 5 µg/mL; Activity (Plasmodium berghei [15]): Active
5 | COc1cc(NC(C)CCCNC(=O)NC(CCCCN)C(=O)NCCCC(C)Nc2cc(OC)cc3ccc(C(C)(C)C)nc23)c2nc(C(C)(C)C)ccc2c1.Cl (single isomer, unassigned) | 1.97 | 5 | 5 | 6.45 | 45 | Non-toxic | – | inactive | 7.12 | 36 | 21 | 1.3 | inactive | inactive | 2.25 | 17.9 | inactive | 10 | 10 | – | MBC [17]: inactive; Activity (Plasmodium berghei [16]): Active; MIC [7]: 20 µg/mL; MIC (Candida albicans [10]): 20 µg/mL; IC50 (Staphylococcus aureus [18]): 2.58 µg/mL; MBC (Staphylococcus aureus [18]): 5 µg/mL; MIC (Staphylococcus aureus [18]): 5 µg/mL
